Assay results from ChEMBL document CHEMBL1125485, “Inhibitors of blood platelet cAMP phosphodiesterase. 2. Structure-activity relationships associated with 1,3-dihydro-2H-imidazo[4,5-b]quinolin-2-ones substituted with functionalized side chains” (J Med Chem, 1992).

Key:
Mustela putorius furo [1] = assay: Change in right ventricular contractile force (RCVF) in anesthetized ferrets by intraduodenal dose at 10 mg/kg; conditions: Heart right ventricle
Mustela putorius furo [2] = assay: Change in mean arterial blood pressure (MABP) in anesthetized ferrets by intraduodenal dose at 3 mg/kg; format: functional, Artery; conditions: dose 10 mg/kg, in the assay text read “10 mg/kg” for “3 mg/kg”
Procedure, shortened: (§1)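 Anesthetized ferrets dosed intraduodenally; heart rate, mean arterial blood pressure and right ventricular contractile force monitored as dose-dependent changes, reported as maximum change (%). Averages from at least three separate experiments.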

Canis familiaris [3] = assay: Inhibition of coronary artery occlusion (mean area under flow time curve) in anesthetized dog at 0.03 mg/kg; format: functional; conditions: Canis lupus familiaris
Procedure, shortened: (§2)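 Modified Folts-type coronary stenosis-occlusion model of large-vessel thrombosis; read-out mean area under flow-time curve (% seconds) compared with vehicle-treated animals, as percent inhibition of thrombus formation. Five animals.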

Phosphodiesterase 3 [4] = target: T1, Phosphodiesterase 3 (Homo sapiens, UniProt Q14432+Q13370); assay: Inhibition of human platelet PDE by inhibiting cyclic Adenosine monophosphate (cAMP) hydrolysis
Oryctolagus cuniculus [5] = assay: Inhibition of thrombus formation (mean thrombus area) in conscious rabbits at 1.0 mg/kg; format: functional; conditions: values are per cent of control
Procedure, shortened: (§3)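 Conscious rabbit ear biolaser model: ruby laser induces microvascular thrombi. Predose mean thrombus area from 10 vessels, then compound given orally as suspension in H2O/Tween 20 and 10 trials repeated 2 h later in the same rabbit; percent inhibition versus predose. At least three rabbits.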

Mustela putorius furo [6] = assay: Change in heart rate (HR)in anesthetized ferrets by intraduodenal dose at 10 mg/kg
Mustela putorius furo [7] = assay: Change in right ventricular contractile force (RCVF) in anesthetized ferrets by intraduodenal dose at 0.3 mg/kg; format: functional; conditions: Heart right ventricle, dose 3 mg/kg, in the assay text read “3 mg/kg” for “0.3 mg/kg”
Procedure, shortened: as §1

Mustela putorius furo [8] = assay: Change in heart rate (HR)in anesthetized ferrets by intraduodenal dose at 0.3 mg/kg; format: functional; conditions: dose 3 mg/kg, in the assay text read “3 mg/kg” for “0.3 mg/kg”
Procedure, shortened: as §1

[9] = target: cGMP-dependent 3',5'-cyclic phosphodiesterase (Homo sapiens, UniProt O00408); assay: Inhibition of human platelet PDE by inhibiting cyclic Guanosine monophosphate (cGMP) hydrolysis
cGMP-dependent 3',5'-cyclic phosphodiesterase, sequence (O00408 whole entry): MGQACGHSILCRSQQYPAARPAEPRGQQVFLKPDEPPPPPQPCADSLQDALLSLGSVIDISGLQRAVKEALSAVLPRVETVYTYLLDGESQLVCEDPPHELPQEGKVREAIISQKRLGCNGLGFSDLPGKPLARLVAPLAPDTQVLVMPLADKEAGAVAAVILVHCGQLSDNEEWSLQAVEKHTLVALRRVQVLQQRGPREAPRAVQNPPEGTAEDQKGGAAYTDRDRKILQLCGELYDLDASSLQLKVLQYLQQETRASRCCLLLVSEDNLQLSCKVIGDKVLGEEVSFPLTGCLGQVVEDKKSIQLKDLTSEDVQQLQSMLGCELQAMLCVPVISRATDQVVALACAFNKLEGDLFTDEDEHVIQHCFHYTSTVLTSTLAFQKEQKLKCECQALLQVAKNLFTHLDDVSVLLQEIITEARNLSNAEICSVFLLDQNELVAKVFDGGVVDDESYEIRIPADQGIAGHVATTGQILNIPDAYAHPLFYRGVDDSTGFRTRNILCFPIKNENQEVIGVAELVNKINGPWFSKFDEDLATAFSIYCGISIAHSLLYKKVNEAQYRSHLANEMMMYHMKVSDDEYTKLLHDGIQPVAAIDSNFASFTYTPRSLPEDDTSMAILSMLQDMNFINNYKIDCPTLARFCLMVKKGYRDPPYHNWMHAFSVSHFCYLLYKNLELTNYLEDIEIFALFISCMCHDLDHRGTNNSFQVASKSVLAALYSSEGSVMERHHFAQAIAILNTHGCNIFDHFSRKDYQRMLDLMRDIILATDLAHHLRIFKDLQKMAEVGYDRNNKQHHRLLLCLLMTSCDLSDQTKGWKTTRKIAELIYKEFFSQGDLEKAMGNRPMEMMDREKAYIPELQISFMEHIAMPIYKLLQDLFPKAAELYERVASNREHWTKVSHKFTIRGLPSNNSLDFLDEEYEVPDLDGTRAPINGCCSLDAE

Mustela putorius furo [10] = assay: Change in mean arterial blood pressure (MABP) in anesthetized ferrets by intraduodenal dose at 0.3 mg/kg; format: functional, Artery; conditions: dose 3 mg/kg, in the assay text read “3 mg/kg” for “0.3 mg/kg”
Procedure, shortened: as §1

Oryctolagus cuniculus [11] = assay: Inhibition of thrombus formation (mean thrombus area) in conscious rabbits at 3.0 mg/kg; format: functional; conditions: values are per cent of control
Procedure, shortened: as §3

Oryctolagus cuniculus [12] = assay: Inhibition of thrombus formation (mean thrombus area) in conscious rabbits at 0.3 mg/kg; format: functional; conditions: values are per cent of control
Procedure, shortened: as §3

Rattus norvegicus = species on record: Rattus norvegicus; assay: Oral efficacy in rats using the ex vivo aggregatory protocol; format: functional
Procedure, shortened: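 Rats given compound orally, then ADP-induced platelet aggregation measured ex vivo.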

Oryctolagus cuniculus [13] = species on record: Oryctolagus cuniculus; assay: Inhibition of platelet aggregation using collagen as activating agent in rabbit platelet rich plasma (PRP); format: functional
Procedure, shortened: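 Rabbit platelet-rich plasma, aggregation triggered by ADP or collagen after 3 min preincubation of PRP with drug. Single or duplicate determinations, reference agent included.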

Canis familiaris [14] = assay: Inhibition of coronary artery occlusion (mean area under flow time curve) in anesthetized dog at 0.3 mg/kg; format: functional; conditions: Canis lupus familiaris
Procedure, shortened: as §2

Canis familiaris [15] = assay: Inhibition of coronary artery occlusion (mean area under flow time curve) in anesthetized dog at 0.1 mg/kg; format: functional; conditions: Canis lupus familiaris
Procedure, shortened: as §2

Canis familiaris [16] = assay: Inhibition of coronary artery occlusion (mean area under flow time curve) in anesthetized dog at 0.01 mg/kg; format: functional; conditions: Canis lupus familiaris
Procedure, shortened: as §2

[17] = Inhibition of human platelet c-AMP phosphodiesterase hydrolysis of cAMP
Oryctolagus cuniculus [18] = species on record: Oryctolagus cuniculus; assay: Inhibition of ADP-induced platelet aggregation in rabbit platelet rich plasma (PRP); format: functional
Procedure, shortened: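 Rabbit platelet-rich plasma, aggregation triggered by ADP or collagen after 3 min preincubation of PRP with drug. […] Single or duplicate determinations, reference agent included.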

Oryctolagus cuniculus [19] = assay: Inhibition of thrombus formation (mean thrombus area) in conscious rabbits at 10.0 mg/kg; format: functional; conditions: values are per cent of control
Procedure, shortened: as §3

Phosphodiesterase 3 [20] = target: T1, Phosphodiesterase 3; assay: Inhibition of human platelet PDE cAMP hydrolysis

| SMILES | IC50 (Phosphodiesterase 3 [4]) [nM] | IC50 [9] [nM] | EC50 (Oryctolagus cuniculus [13]) [nM] | inhibition in vivo at 0.03 mg/kg (Canis familiaris [3]) [%] | response, % of control at 1 mg/kg (Oryctolagus cuniculus [5]) [%] | response, % of control at 3 mg/kg (Oryctolagus cuniculus [11]) [%] | response, % of control at 0.3 mg/kg (Oryctolagus cuniculus [12]) [%] | ED50 (Rattus norvegicus) [mg/kg] | inhibition in vivo at 0.1 mg/kg (Canis familiaris [15]) [%] | other results |
| --- | --- | --- | --- | --- | --- | --- | --- | --- | --- | --- |
| O=c1[nH]c2cc3cc(OCCCCS(=O)(=O)c4ccccc4)ccc3nc2[nH]1 | 1 | > 100000 | – | 115 | 74 | 62 | 137 | – | – | RVCF (Mustela putorius furo [1]): 39%; MABP (Mustela putorius furo [2]): -11%; HR (Mustela putorius furo [6]): 31%; RVCF (Mustela putorius furo [7]): 16%; HR (Mustela putorius furo [8]): 13%; MABP (Mustela putorius furo [10]): -9% |
| COC(=O)/C=C/C=C/c1ccc2[nH]c3nc(O)nc-3cc2c1 | – | – | 670 | – | – | – | – | 10 | – | IC50 [17]: 90 nM |
| CN(C)C(=O)CCCOc1ccc2[nH]c3nc(O)nc-3cc2c1 | 40 | – | 950 | – | – | – | – | > 10 | – | EC50 (Oryctolagus cuniculus [18]): 4770 nM |
| O=C1CN2Cc3c(ccc(Cl)c3Cl)N=C2N1 [ANAGRELIDE] | – | – | – | 72 | 98 | 68 | – | – | 106 | response, % of control at 10 mg/kg (Oryctolagus cuniculus [19]): 49%; inhibition in vivo at 0.3 mg/kg (Canis familiaris [14]): 117% |
| Cn1c(O)nc2nc3ccc(OCCCC(=O)NC4CCCCC4)cc3cc21 | – | > 100000 | 20 | – | – | – | – | – | – | IC50 (Phosphodiesterase 3 [20]): 700 nM |

More lines, main results first:

| IC50 (Phosphodiesterase 3 [4]) [nM] | IC50 [9] [nM] | EC50 (Oryctolagus cuniculus [13]) [nM] | SMILES | inhibition in vivo at 0.03 mg/kg (Canis familiaris [3]) [%] | response, % of control at 1 mg/kg (Oryctolagus cuniculus [5]) [%] | response, % of control at 3 mg/kg (Oryctolagus cuniculus [11]) [%] | response, % of control at 0.3 mg/kg (Oryctolagus cuniculus [12]) [%] | ED50 (Rattus norvegicus) [mg/kg] | inhibition in vivo at 0.1 mg/kg (Canis familiaris [15]) [%] | other results |
| --- | --- | --- | --- | --- | --- | --- | --- | --- | --- | --- |
| 2 | 6000 | 2 | CN(C(=O)CCCOc1ccc2nc3[nH]c(=O)[nH]c3cc2c1)C1CCCCC1 | 115 | 65 | – | 97 | 2.9 | – | inhibition in vivo at 0.3 mg/kg (Canis familiaris [14]): > 120% |
| 400 | > 100000 | 20 | COC(=O)CCCOc1ccc2nc3[nH]c(=O)[nH]c3cc2c1 | 109 | 74 | 78 | 145 | – | 120 | inhibition in vivo at 0.01 mg/kg (Canis familiaris [16]): 78% |
| – | 30000 | – | O=C(O)CCCOc1ccc2[nH]c3nc(O)nc-3cc2c1 | 115 | 70 | 65 | 144 | – | 111 | inhibition in vivo at 0.01 mg/kg (Canis familiaris [16]): 89% |
| – | – | 280 | CCOC(=O)/C=C/c1ccc2[nH]c3nc(O)nc-3cc2c1 | – | – | – | – | – | – | IC50 [17]: 1000 nM |
